These results are taken from ChEMBL document CHEMBL1138262, “Discovery of small molecule CXCR4 antagonists” (J Med Chem, 2007).

The structures appear in SMILES notation. Where a SMILES comes first, the peptide text is derived from it. Bridges are numbered along the chain shown (N, C = ends). [ ]: non-standard residue; d: D form. 2Nal = N[C@@H](Cc1ccc2ccccc2c1)C(=O)O; Cit = NC(=O)NCCC[C@H](N)C(=O)O

Test [1] deals with T1, C-X-C chemokine receptor type 4 (Homo sapiens, UniProt P61073). Nature of the test: Displacement of biotinylated TN14003 from CXCR4 in MDA-MB-231 cells. The test is classed as cell-based. Put shortly:
(§1)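 MDA-MB-231 cells (2 × 10^4) seeded 2 days before. Exposed to compound at 1, 10, 100 or 1000 nM for 10 min at room temperature, then fixed in ice-cold 4% paraformaldehyde. After rehydration in PBS and avidin/biotin blocking, incubated 45 min at room temperature with 0.05 µg/mL biotinylated TN14003, then streptavidin-rhodamine 30 min. Residual binding assessed by fluorescence microscopy.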

Test [2] addresses T1, C-X-C chemokine receptor type 4. In words: Inhibition of CXCR4 in MDA-MB-231 cells. The test is classed as cell-based. Put shortly:
as §1

Test [3] relates to MDA-MB-231. In words: Cytotoxicity against MDA-MB-231 cells. To be noted: Homo sapiens. The test is classed as functional.
The nature of test [4]: Selectivity index, ratio of IC50 for CXCR4 to CC50 for MDA-MB-231 cells. The test is classed as functional, Homo sapiens.
Test [5] concerns the target T1, C-X-C chemokine receptor type 4. Nature of the test: Antagonist activity at CXCR4 in human U87 cells assessed as inhibition of SDF1-induced modulation of cAMP production by TR-FRET assay. The test is classed as functional, cell-based. To be noted: U-87MG ATCC. Put shortly:
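U87 glioma cells overexpressing CD4 and CXCR4 (U87CD4CXCR4), seeded 2500 cells/well in 2% FBS 48 h before test. Cells pretreated with compound at various concentrations for 15 min at room temperature, then challenged with 150 ng/mL SDF-1. SDF-1-driven cAMP reduction measured by TR-FRET LANCE cAMP kit as Gi function readout.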
Background: Changes in cAMP serve as a functional read-out for many G protein-coupled receptors.

Test [6] deals with MDA-MB-231. Nature of the test: Inhibition of SDF1-mediated invasion of human MDA-MB-231 cells. The test is classed as functional, cell-based. The gist of the method: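 Matrigel invasion chamber; MDA-MB-231 cells mixed with compound before seeding in top chamber, 200 ng/mL SDF-1α in bottom chamber as chemoattractant. Incubated 22 h in humidified incubator. Non-invading cells swabbed off the top. Invaded cells on the underside fixed in methanol, stained with H&E and counted to give invasion rate.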

T1 sequence (P61073 whole entry): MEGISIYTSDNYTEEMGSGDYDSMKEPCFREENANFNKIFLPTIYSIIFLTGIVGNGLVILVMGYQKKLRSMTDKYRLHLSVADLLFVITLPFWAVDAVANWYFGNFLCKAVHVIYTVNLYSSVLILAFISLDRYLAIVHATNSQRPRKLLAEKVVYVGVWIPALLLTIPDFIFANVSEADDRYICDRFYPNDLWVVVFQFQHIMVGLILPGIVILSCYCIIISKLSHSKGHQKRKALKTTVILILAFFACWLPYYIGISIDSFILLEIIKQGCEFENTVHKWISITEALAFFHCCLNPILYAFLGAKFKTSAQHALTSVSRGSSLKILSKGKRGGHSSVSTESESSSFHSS

For `c1cc(CNC2=NCCN2)ccc1CNC1=NCCN1`, the EC in test [1] was more than 1000 nM.

`N=C(N)c1ccc(CN)cc1`: in test [1], the EC is more than 1000 nM.

In turn, `NC(=O)c1ccc(C(N)=O)cc1` came in with an EC in test [1] of more than 1000 nM.

Turning to `FC(F)(F)c1cccc(NCc2ccc(CNc3cccc(C(F)(F)F)c3)cc2)c1`, in test [1], the EC was 1000 nM.

Consider `COc1ccccc1NCc1ccc(CNc2ccccc2OC)cc1`, for which the EC in test [1] worked out at 10 nM.

Regarding `c1ccc(NCc2ccc(CNc3ccccc3)c3ccccc23)cc1`, the EC in test [1] came out at 100 nM.

As for `N=C(N)N/N=C/c1ccc(/C=N/NC(=N)N)cc1`, in test [1], the EC amounted to 100 nM.

Take `c1ccc(NCc2ccccc2CNc2ccccc2)cc1`: the EC in test [1] came out at 100 nM.

`Cc1c(C)c(CN)c(C)c(C)c1CN`: the EC in test [1] is more than 1000 nM.

For the compound `c1ccc(CNc2ccccc2)cc1`, in test [1], the EC is more than 1000 nM.

The compound `CN(C)CCNCc1ccc(CNCCN(C)C)cc1` gave an EC in test [1] of more than 1000 nM.

Turning to `c1ccc(CNCc2ccc(CNCc3ccccc3)cc2)cc1`, the EC in test [1] turned out to be 80 nM.

`CN(Cc1ccc(CN(C)c2ccccc2)cc1)c1ccccc1` had an EC in test [1] of 100 nM.

`Cc1ccc(NCc2ccc(CNc3ccc(C)cc3)cc2)cc1` displayed an EC in test [1] of 10 nM.

In test [1], `c1ccc(NCc2ccc(CNc3ccccc3)cc2)cc1` had an EC of 10 nM.

With `NCc1ccc(CN)cc1`, the EC in test [1] is more than 1000 nM.

Consider `O=[N+]([O-])c1ccc(NCc2ccc(CNc3ccc([N+](=O)[O-])cc3)cc2)cc1`, for which, in test [1], the EC was determined as 1000 nM.

In turn, `c1ccc(-c2nc(-c3ccc(-c4nc(-c5ccccc5)c(-c5ccccc5)[nH]4)cc3)[nH]c2-c2ccccc2)cc1` gave an EC in test [1] of more than 1000 nM.

In turn, `Fc1ccccc1NCc1ccc(CNc2ccccc2F)cc1` came in with an EC in test [1] of 1 nM.

Compound `c1ccc(NCc2cccc(CNc3ccccc3)c2)cc1` registered an EC in test [1] of 10 nM.

The compound `N=C(N)NCc1ccc(CNC(=N)N)cc1` yielded an EC in test [1] of more than 1000 nM.

As for `N=C(N)c1ccc(C(=N)N)cc1`, the EC in test [1] is more than 1000 nM.

Compound `Oc1cc(CN2CCOCC2)c(O)cc1CN1CCOCC1` returned an EC in test [1] of more than 1000 nM.

In turn, `c1ccc(NCCNCc2ccc(CNCCNc3ccccc3)cc2)cc1` showed an EC in test [1] of more than 1000 nM.

For orientation: IC50 means the midpoint of a concentration-inhibition curve. A high value points to lower potency. One may read the CC50 as the concentration giving 50% cytotoxicity. A high value points to better tolerance by the cells. For the compound `N=C(N)NCCC[C@H](NC(=O)[C@@H]1CSSC[C@H](NC(=O)[C@H](Cc2ccc3ccccc3c2)NC(=O)[C@H](CCCNC(=N)N)NC(=O)[C@@H](N)CCCNC(=N)N)C(=O)N[C@@H](Cc2ccc(O)cc2)C(=O)N[C@@H](CCCNC(N)=O)C(=O)N[C@@H](CCCCN)C(=O)N[C@H](CCCCN)C(=O)N2CCC[C@H]2C(=O)N[C@@H](Cc2ccc(O)cc2)C(=O)N[C@@H](CCCNC(=N)N)C(=O)N[C@@H](CCCNC(N)=O)C(=O)N1)C(N)=O` (H-RR[2Nal]CY[Cit]K[dK]PYR[Cit]CR-NH2; disulfide 4-13), in test [2], the IC50 stood at 0.6 nM. Besides, half-maximal cytotoxicity in the test on MDA-MB-231 [3] (CC50) was put at 410000 nM. The Ratio in test [4] was 680000.

Regarding `C(=N\NC1=NCCN1)/c1ccc(/C=N/NC2=NCCN2)cc1`, the EC in test [1] is more than 1000 nM.

By EC50 is commonly meant the midpoint of the concentration-response curve. With `c1ccc(NCc2ccc(CNc3ccccn3)cc2)nc1`, in test [5], the Activity entry is “Dose-dependent effect”. Moreover, the EC50 with MDA-MB-231 [6] came to 5.2 nM; in test [1], 1 nM; in test [1] (read-out: EC50), 0.3 nM.

Compound `N#Cc1ccc(NCc2ccc(CNc3ccc(C#N)cc3)cc2)cc1` gave an EC in test [1] of 1000 nM.

`c1ccc(NC[C@H]2CC[C@H](CNc3ccccc3)CC2)cc1`: the EC in test [1] is more than 1000 nM.

The compound `Fc1ccc(NCc2ccc(CNc3ccc(F)cc3)cc2)cc1` displayed an EC in test [1] of 1000 nM.

With `Cc1c(C)c(CNc2ccccc2)c(C)c(C)c1CNc1ccccc1`, in test [1], the EC is 10 nM.

`O=[N+]([O-])c1cccc(NCc2ccc(CNc3cccc([N+](=O)[O-])c3)cc2)c1`: the EC in test [1] was found to be 1 nM.

In test [1], `CN(C)Cc1ccc(CN(C)C)cc1` came in with an EC of more than 1000 nM.

Consider `C[N+](C)(C)Cc1ccc(C[N+](C)(C)C)cc1`, for which, in test [1], the EC was more than 1000 nM.

In test [1], `CCc1ccc(NCc2ccc(CNc3ccc(CC)cc3)cc2)cc1` came in with an EC of 20 nM.

`N=C(N)Nc1ccc(NC(=N)N)cc1` displayed an EC in test [1] of more than 1000 nM.

In test [1], `COc1cccc(NCc2ccc(CNc3cccc(OC)c3)cc2)c1` gave an EC of 1 nM.

`c1ccc(NCc2cc(CNc3ccccc3)cc(CNc3ccccc3)c2)cc1` displayed an EC in test [1] of more than 1000 nM.

For `COc1cccc(NC(=O)c2ccc(C(=O)Nc3cccc(OC)c3)cc2)c1`, in test [1], the EC was 1000 nM.

`c1ccc(NCc2c3ccccc3c(CNc3ccccc3)c3ccccc23)cc1` showed an EC in test [1] of 100 nM.

For `Cc1cc(CNc2ccccc2)c(C)cc1CNc1ccccc1`, the EC in test [1] was 200 nM.

Regarding `Cc1cc(CN)c(C)cc1CN`, in test [1], the EC was more than 1000 nM.

Take `Fc1cccc(NCc2ccc(CNc3cccc(F)c3)cc2)c1`: the EC in test [1] was 100 nM.

The compound `COc1ccc(NCc2ccc(CNc3ccc(OC)cc3)cc2)cc1` registered an EC in test [1] of 25 nM.

Compound `CC(Nc1ccccc1)c1ccc(C(C)Nc2ccccc2)cc1` (stereo not given) displayed an EC in test [1] of 50 nM.
